Results reported in ChEMBL document CHEMBL1817569, “Synthesis, antifungal activity and QSAR study of 2-arylhydroxynitroindoles” (Eur J Med Chem, 2011).
≈ marks a conversion by molar mass, not a printed value.

Tests used:
Fusarium oxysporum [1] = test: Fungicidal activity against Fusarium oxysporum assessed as mycelium growth inhibition at 30 ug/mL after 72 hrs; assay type: functional; details: read-out: GI
How it was run: (§1)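 Radial mycelial growth test on potato-saccharose agar mixed with compound at a single concentration. Plates are inoculated with inverted 3-mm fungus-coated discs and incubated at 25 °C. Colony diameter (mm) is read at 72 h against medium without sample. Inhibition I = [(DC − DT)/DC] × 100%. Three replicates.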

Venturia inaequalis [2] = test: Fungicidal activity against Venturia inaequalis assessed as mycelium growth inhibition at 30 ug/mL after 72 hrs; assay type: functional; details: read-out: GI; how it was run: as §1
Bipolaris sorokiniana [3] = test: Fungicidal activity against Bipolaris sorokiniana assessed as mycelium growth inhibition at 30 ug/mL after 72 hrs; assay type: functional; details: read-out: GI; how it was run: as §1
Sclerotinia sclerotiorum [4] = test: Fungicidal activity against Sclerotinia sclerotiorum assessed as mycelium growth inhibition at 30 ug/mL after 72 hrs; assay type: functional; details: read-out: GI; how it was run: as §1
Fusarium verticillioides [5] = test: Fungicidal activity against Fusarium moniliforme assessed as mycelium growth inhibition at 30 ug/mL after 72 hrs; assay type: functional; details: read-out: GI; how it was run: as §1
Rhizoctonia solani [6] = test: Fungicidal activity against Rhizoctonia solani assessed as mycelium growth inhibition at 30 ug/mL after 72 hrs; assay type: functional; details: read-out: GI; how it was run: as §1
Bipolaris sorokiniana [7] = test: Fungicidal activity against Bipolaris sorokiniana assessed as mycelium growth inhibition after 72 hrs; assay type: functional, organism-based
How it was run: (§2)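 EC50 from radial mycelial growth on potato-saccharose agar over a 1–100 concentration range. Inverted 3-mm fungus-coated discs are placed on the agar and incubated at 25 °C. Colony diameter (mm) is measured at 72 h, with plain medium as blank. Percent inhibition = (DC − DT)/DC × 100. Triplicate tests.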

Venturia inaequalis [8] = test: Fungicidal activity against Venturia inaequalis assessed as mycelium growth inhibition after 72 hrs; assay type: functional, organism-based; how it was run: as §2
Rhizoctonia solani [9] = test: Fungicidal activity against Rhizoctonia solani assessed as mycelium growth inhibition after 72 hrs; assay type: functional, organism-based; how it was run: as §2
Fusarium oxysporum [10] = test: Fungicidal activity against Fusarium oxysporum assessed as mycelium growth inhibition after 72 hrs; assay type: functional, organism-based; how it was run: as §2
Sclerotinia sclerotiorum [11] = test: Fungicidal activity against Sclerotinia sclerotiorum assessed as mycelium growth inhibition after 72 hrs; assay type: functional, organism-based; how it was run: as §2
Fusarium verticillioides [12] = test: Fungicidal activity against Fusarium moniliforme assessed as mycelium growth inhibition after 72 hrs; assay type: functional, organism-based; how it was run: as §2

| Structure (SMILES) | inhibition of growth at 30 µg/mL (Fusarium oxysporum [1]) | inhibition of growth at 30 µg/mL (Venturia inaequalis [2]) | inhibition of growth at 30 µg/mL (Bipolaris sorokiniana [3]) | inhibition of growth at 30 µg/mL (Sclerotinia sclerotiorum [4]) | inhibition of growth at 30 µg/mL (Fusarium verticillioides [5]) | inhibition of growth at 30 µg/mL (Rhizoctonia solani [6]) | EC50 (Bipolaris sorokiniana [7]) | EC50 (Venturia inaequalis [8]) | EC50 (Rhizoctonia solani [9]) | EC50 (Fusarium oxysporum [10]) | EC50 (Sclerotinia sclerotiorum [11]) | EC50 (Fusarium verticillioides [12]) |
| --- | --- | --- | --- | --- | --- | --- | --- | --- | --- | --- | --- | --- |
| O=[N+]([O-])c1cc(O)c2cc(-c3ccc(F)cc3)[nH]c2c1 | 58% | 60% | 35% | 48% | 73% | 96% | – | – | – | – | – | – |
| Cc1c(-c2ccccc2)[nH]c2c(O)ccc([N+](=O)[O-])c12 | 91% | 65% | 87% | 54% | 88% | 100% | – | – | – | – | – | – |
| COc1cc([N+](=O)[O-])cc2c1cc(-c1ccccc1)n2C | 7% | 21% | 7% | 8% | 23% | 7% | – | – | – | – | – | – |
| CC(C)(C)C(=O)C(Oc1ccc(Cl)cc1)n1cncn1 (stereo not drawn) [TRIADIMEFON] | 60% | 42% | 71% | 47% | 79% | 66% | 11 µg/mL (≈ 37.4 µM) | 20 µg/mL (≈ 68.1 µM) | 20.6 µg/mL (≈ 70.1 µM) | 3.25 µg/mL (≈ 11.1 µM) | 6.18 µg/mL (≈ 21 µM) | 2.41 µg/mL (≈ 8.2 µM) |
| Cc1c(-c2ccccc2)[nH]c2c([N+](=O)[O-])ccc(O)c12 | 73% | 70% | 83% | 51% | 84% | 100% | – | – | – | – | – | – |
| Nc1cc([N+](=O)[O-])c2cc(-c3ccccc3)oc2c1 | 9% | 16% | 3% | 7% | 5% | 3% | – | – | – | – | – | – |
| Cc1c(-c2ccccc2)[nH]c2c(O)cc([N+](=O)[O-])cc12 | 63% | 48% | 95% | 94% | 71% | 89% | – | – | – | – | – | – |
| O=[N+]([O-])c1cc(O)c2cc(-c3ccc(Br)cc3)[nH]c2c1 | 12% | 15% | 5% | 14% | 21% | 11% | – | – | – | – | – | – |
| O=[N+]([O-])c1cc(O)c2cc(-c3ccccc3)[nH]c2c1 | 88% | 89% | 100% | 100% | 100% | 100% | 26.6 µg/mL (≈ 105 µM) | 16.9 µg/mL (≈ 66.5 µM) | 11.2 µg/mL (≈ 44.1 µM) | 21.5 µg/mL (≈ 84.6 µM) | 17.2 µg/mL (≈ 67.7 µM) | 6.84 µg/mL (≈ 26.9 µM) |
| Cc1c(-c2ccccc2)[nH]c2cc([N+](=O)[O-])cc(O)c12 | 87% | 93% | 89% | 100% | 100% | 100% | 13 µg/mL (≈ 48.5 µM) | 15.4 µg/mL (≈ 57.4 µM) | 5.86 µg/mL (≈ 21.8 µM) | 18 µg/mL (≈ 67.1 µM) | 8.65 µg/mL (≈ 32.2 µM) | 3.48 µg/mL (≈ 13 µM) |
